# Assay outcomes from PubChem.
# An excerpt weighted towards active compounds, which were near 1.2% of everything screened.
# Diaphorase inh = counter-screen for diaphorase-based assays: diaphorase inhibitors and chemical oxidizers. inhibition, % at 20 µM. hit rate 0.69% among 190,000. diaphorase resazurin-to-resorufin fluorescence, NADH, 16 min; bacterial (C. kluyveri) enzyme, not human. AID 1217;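 active means primary screen inhibition at 20 µM above a set limit, cut at about 50% in these data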;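 further: plate controls were DMSO with full reaction for no effect and wells lacking NADH for full effect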
#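 Assay system – diaphorase enzyme from Clostridium kluyveri · Amount – diaphorase 0.14 U/mL (working solution) · Times – reaction incubation of 16 min at room temperature · Controls – No-NADH positive control and DMSO neutral control · Signal – resorufin fluorescence 544/590 nm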
# PfGluPho inh = PfG6PD (Plasmodium falciparum) enzyme inhibition; inhibition, % at 20 µM; PfGluPho enzyme, NADPH resazurin-diaphorase fluorescence; AID 504690; hit rate 0.78% among 350,000;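 active means inhibition reaching at least a set limit at 20 µM in the primary screen, cut at about 59% in these data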;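 further: 0% = DMSO wells with substrate and 100% = DMSO wells lacking glucose-6-phosphate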
# HKDC1 inhibitor = blocks human hexokinase HKDC1 activity; Q2TB90; AID 493160; inhibition, % at 20 µM; recombinant HKDC1, G6PDH/diaphorase resazurin coupled fluorescence; hit rate 0.16% among 340,000;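 active means inhibition above about 35% when tested at 20 µM, limit read from the data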;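 further: plate controls were DMSO wells with enzyme for no effect and DMSO wells lacking enzyme for full effect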
#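 Material – in-house recombinant HK5 (HKDC1) enzyme · Quantity – HKDC1 at 5 µg/mL · Buffer or medium – pH 8.0 Tris buffer with 10 mM MgCl2 · Reagent – glucose with 1 mM ATP · Dosing – single 20 µM dose · Times – reaction time 90 min, room temperature, protected from light · Technique – resorufin fluorescence at 613 nm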
# Diaphorase act = diaphorase activation or chemical reduction counter-screen | hit rate 0.005% among 190,000 | Diaphorase/resazurin coupled assay, resorufin fluorescence, 16 min; hits give high values; 1 = vehicle wells, 0 = NADH-free wells | activation factor at 20 µM;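 active means diaphorase activity raised at least twofold by the compound at 20 µM; inactive means activation factor below 2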
#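 test system = bacterial diaphorase enzyme (C. kluyveri) | quantity = enzyme 0.07 U/mL final | reagent = NADH substrate 0.114 mM plus resazurin dye 0.1 mM, final | incubation = 16 min enzyme reaction, ambient temperature | buffer or medium = HEPES pH 7.4 buffer with MgCl2 and Tween 20 | signal = fluorescence of resorufin, 544 nm excitation, 590 nm emission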
# G6PDH CS = counter-screen for G6PDH assay hits: L. mesenteroides G6PDH inhibition; hit rate 0.12% among 200,000; AID 1020; inhibition, % at 5 µM; Purified L. mesenteroides G6PDH, diaphorase/resazurin coupled fluorescence, 45 min; in the data active means inhibition above about 50%
# PfG6PD confirm = PfG6PD inhibition, single-dose confirmed; AID 504753; shares compounds with PfGluPho inh; recombinant PfGluPho, NADPH-diaphorase-resazurin fluorescence; hit rate 34% among 2,400; inhibition, % at 20 µM;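 active means inhibition of at least 50% at 20 µM in any single replicate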;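 further: 0% = DMSO with substrate and 100% = DMSO lacking glucose-6-phosphate substrate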
# Diaphorase 10uM = diaphorase inhibition or oxidation at 10 uM NADPH; shares compounds with PfGluPho inh; diaphorase-coupled resazurin reduction, fluorescence, NADPH 10 uM; inhibition, % at 20 µM; hit rate 39% among 820;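 active means average inhibition reaching 50% or more with the compound at 20 µM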;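 further: resorufin red fluorescence formed as diaphorase reduces resazurin using NADPH; 0% = DMSO with enzyme and 100% = DMSO without enzyme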
# Diaph ctr 30uM = diaphorase inhibition or oxidation at 30 uM NADPH; shares compounds with PfGluPho inh; Diaphorase/resazurin coupled assay, resorufin fluorescence; inhibition, % at 20 µM; hit rate 29% among 820;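 active means inhibition averaging 50% or more, tested at 20 µM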;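 further: 0% = DMSO with enzyme and 100% = DMSO wells lacking diaphorase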
# An asterisk follows results filed as active; x = no result given.
SMILES,Diaphorase inh,PfGluPho inh,HKDC1 inhibitor,Diaphorase act,G6PDH CS,PfG6PD confirm,others
Cc1ccc(Cc2c(-c3ccc(C)cc3)nc3cc(C)ccn23)cc1,x,63*,x,x,x,6,
[O-]/[N+](=C/c1cccnc1)c1ccc(Br)cc1,14,105*,2,0.9,4,78*,Diaphorase 10uM=68*;Diaph ctr 30uM=33
CCOc1ccccc1C(=O)Nc1cc(Cl)ccc1O,18,67*,5,0.8,-36,-9,
CCN(CC(=O)Nc1c(F)cccc1F)C(=O)CSCc1ccc(C)cc1,x,-7,x,x,x,x,
CC(C)NC(=S)NNc1nc2ccccc2s1,22,74*,-4,0.8,3,22,
Clc1ccc(-c2nc3ccc(Br)cn3c2Cc2ccccc2)cc1,x,88*,x,x,x,-4,
O=C(Nc1ccc(S(=O)(=O)N2CCCCC2)cc1)C1CC(=O)N(c2ccc(Cl)cc2)C1 (configuration not stated),x,9,4,x,x,x,
COc1cc(OC)c(NC(=O)c2cc3ccccc3cc2O)cc1Cl,x,85*,9,x,x,23,
O=C1COC(c2ccccc2O)=NN1CCCl,x,-5,x,x,x,x,
CC(=O)c1ccc(NC(=O)c2ccc(C)c(S(=O)(=O)N3CCOCC3)c2)cc1,x,10,-1,x,x,x,
Cc1ccc(OC(=O)N(C)C[C@H]2OCc3cn(nn3)CCCC(=O)N([C@H](C)CO)C[C@@H]2C)cc1,x,2,x,x,x,x,
Cn1cc(C(CO)Cc2ccccc2)c2ccccc21 (configuration not stated),x,88*,-4,x,x,40,
O=C(Nc1cccc(Cl)c1)Nc1sccc1-c1nc2ccccc2s1,x,97*,-2,x,x,-4,
O=[N+]([O-])c1cccc(CSC2=NCCN2S(=O)(=O)c2ccccc2)c1,x,72*,2,x,x,19,
CN(C)c1ccc(C(=S)N2CCN(c3ccc([N+](=O)[O-])cc3)CC2)cc1,x,60*,-7,x,x,31,
COC(=O)N(C)C[C@H]1OCc2cnnn2CCCC(=O)N([C@H](C)CO)C[C@H]1C,x,-16,x,x,x,x,
C[C@@H]1CN([C@H](C)CO)C(=O)c2cc(Br)cnc2O[C@@H]1CN(C)C(=O)C1CCOCC1,x,-6,x,x,x,x,
CCC(C)N(CCNC(=O)c1ccc2c(c1)NC(=O)c1ccccc1S2)C1CCCCC1 (configuration not stated),x,76*,-3,x,x,93*,Diaphorase 10uM=-8;Diaph ctr 30uM=-13
CC(=O)OCC(=O)C1(O)CCC2C3CC(C)C4=CC(=O)C=CC4(C)C3=CCC21C (configuration not stated),x,61*,-6,x,x,40,
O=C(CCc1ccccc1)N1CCCC(Nc2ccc(F)cc2)C1 (configuration not stated),x,8,5,x,x,x,
O=C(CN1C(=O)C2C3C=CC(C3)C2C1=O)OCC(=O)c1ccc([N+](=O)[O-])cc1 (configuration not stated),x,59*,-4,x,x,60*,Diaphorase 10uM=-1;Diaph ctr 30uM=-4
Cc1ccccc1C1(O)c2ccccc2-c2ccccc21,x,38,x,x,x,x,
CC1=C(C(=O)N2CCOCC2)CC(CC(=O)NC2CCCC2)C(=O)N1Cc1ccccc1 (configuration not stated),x,-7,x,x,x,x,
O=C(Nc1ccc(N2CCCCC2)c(Cl)c1)c1ccc2c(c1)OCCO2,16,99*,3,0.8,4,-6,
O=c1c2cccc(Cl)c2nc2n1Cc1ccccc1-2,x,78*,-4,x,x,43,
SMILES,Diaphorase inh,PfGluPho inh,HKDC1 inhibitor,Diaphorase act,G6PDH CS,PfG6PD confirm,others
O=C1NC(=O)C(Cc2ccc(Cl)cc2)(c2ccccc2)N1 (configuration not stated),x,68*,-3,x,x,38,
Cc1sc(NC(=O)CSc2nc(O)cc(=O)[nH]2)nc1-c1ccccc1,38,-26,0,0.6,7,x,
O=S(=O)(c1ccccc1)c1cc(O)ccc1O,20,16,19,0.8,15,x,
O=C(Cc1cccs1)Nc1cccc(-c2nc3cc4ccccc4cc3[nH]2)c1,19,63*,-3,0.8,7,7,
O=C(C1=COCCO1)N(Cc1nnc(-c2ccccc2Cl)o1)C1CC1,x,4,-2,x,x,x,
COc1ccc(NC(=O)CSc2nnc(-c3cccc(O)c3)o2)cc1,x,80*,2,x,x,39,
